From ChEMBL document CHEMBL1250501, “Anti-tubercular agents. Part 5: synthesis and biological evaluation of benzothiadiazine 1,1-dioxide based congeners” (Eur J Med Chem, 2010)
Values after ≈ are worked out from the molar mass of the structure shown. Active and inactive are the calls of the source. The calls are words filed in the database; no cut-off is given here.

What was measured:
[1] = test system: Mycobacterium tuberculosis; assay: Antimycobacterial activity against Mycobacterium tuberculosis H37Rv after 3 to 4 weeks by broth microdilution assay; format: functional
Outline: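 MIC by broth microdilution on compounds active in a single-concentration primary screen. Plates incubated 3–4 weeks at 37 °C in a CO₂ incubator. Wells read visually for absence of growth turbidity.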

Staphylococcus aureus [2] = assay: Antibacterial activity against Staphylococcus aureus at 100 ug/ml after 18 hrs by cup plate method; format: functional; details: read-out: DIZ
Outline: (§1)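 Agar well diffusion on Mueller-Hinton agar. Inoculum was adjusted to a 0.5 McFarland standard (about […] × 10⁸ CFU/mL) and swabbed over the plate three times, rotating about 60° each time, then the rim was swabbed. Compounds in DMSO went into duplicate 6 mm wells. Plates were incubated at 37 °C for 18 h and inhibition zone diameter read to the nearest mm. DMSO negative control; streptomycin and ciprofloxacin positive controls.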

Staphylococcus aureus [3] = assay: Antibacterial activity against Staphylococcus aureus at 50 ug/ml after 18 hrs by cup plate method; format: functional; details: read-out: DIZ; outline: as §1
[4] = test system: Staphylococcus epidermidis; assay: Antibacterial activity against Staphylococcus epidermidis at 100 ug/ml after 18 hrs by cup plate method; format: functional; details: read-out: DIZ; outline: as §1
[5] = test system: Staphylococcus epidermidis; assay: Antibacterial activity against Staphylococcus epidermidis at 50 ug/ml after 18 hrs by cup plate method; format: functional; details: read-out: DIZ; outline: as §1
Bacillus subtilis [6] = assay: Antibacterial activity against Bacillus subtilis at 100 ug/ml after 18 hrs by cup plate method; format: functional; details: read-out: DIZ; outline: as §1
Bacillus subtilis [7] = assay: Antibacterial activity against Bacillus subtilis at 50 ug/ml after 18 hrs by cup plate method; format: functional; details: read-out: DIZ; outline: as §1
Escherichia coli [8] = assay: Antibacterial activity against Escherichia coli at 100 ug/ml after 18 hrs by cup plate method; format: functional; details: read-out: DIZ; outline: as §1
Escherichia coli [9] = assay: Antibacterial activity against Escherichia coli at 50 ug/ml after 18 hrs by cup plate method; format: functional; details: read-out: DIZ; outline: as §1
Klebsiella pneumoniae [10] = assay: Antibacterial activity against Klebsiella pneumoniae at 100 ug/ml after 18 hrs by cup plate method; format: functional; details: read-out: DIZ; outline: as §1
Klebsiella pneumoniae [11] = assay: Antibacterial activity against Klebsiella pneumoniae at 50 ug/ml after 18 hrs by cup plate method; format: functional; details: read-out: DIZ; outline: as §1
Pseudomonas aeruginosa [12] = assay: Antibacterial activity against Pseudomonas aeruginosa at 100 ug/ml after 18 hrs by cup plate method; format: functional; details: read-out: DIZ; outline: as §1
Pseudomonas aeruginosa [13] = assay: Antibacterial activity against Pseudomonas aeruginosa at 50 ug/ml after 18 hrs by cup plate method; format: functional; details: read-out: DIZ; outline: as §1
Candida albicans [14] = assay: Antifungal activity against Candida albicans MTCC 227 at 100 ug/ml after 48 hrs by cup plate method; format: functional; details: MTCC 227, 48 h, read-out: IZ
Outline: (§2)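 Agar well (cup plate) diffusion on potato dextrose agar 39 g/L, with compounds dissolved in DMSO. Plates were incubated at 28 ± 2 °C for 48 h and inhibition zones measured to the nearest mm. Three replicates per treatment. Amphotericin B positive control; solvent control included.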

Candida albicans [15] = assay: Antifungal activity against Candida albicans MTCC 227 at 50 ug/ml after 48 hrs by cup plate method; format: functional
Outline: (§3)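 Agar well (cup plate) diffusion on potato dextrose agar 39 g/L. Compounds dissolved in DMSO and loaded into 6 mm wells. Incubated at 28 ± 2 °C for 48 h. Inhibition zone diameter measured to the nearest millimetre, three replicates per treatment. DMSO solvent as negative control, amphotericin B as positive control.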

Staphylococcus aureus [16] = assay: Antibacterial activity against Staphylococcus aureus at 10 ug/ml after 18 hrs by cup plate method; format: functional; details: read-out: DIZ; outline: as §1
Staphylococcus aureus [17] = assay: Antibacterial activity against Staphylococcus aureus at 25 ug/ml after 18 hrs by cup plate method; format: functional; details: read-out: DIZ; outline: as §1
Staphylococcus aureus [18] = assay: Antibacterial activity against Staphylococcus aureus at 75 ug/ml after 18 hrs by cup plate method; format: functional; details: read-out: DIZ; outline: as §1
[19] = test system: Staphylococcus epidermidis; assay: Antibacterial activity against Staphylococcus epidermidis at 10 ug/ml after 18 hrs by cup plate method; format: functional; details: read-out: DIZ; outline: as §1
[20] = test system: Staphylococcus epidermidis; assay: Antibacterial activity against Staphylococcus epidermidis at 25 ug/ml after 18 hrs by cup plate method; format: functional; details: read-out: DIZ; outline: as §1
[21] = test system: Staphylococcus epidermidis; assay: Antibacterial activity against Staphylococcus epidermidis at 75 ug/ml after 18 hrs by cup plate method; format: functional; details: read-out: DIZ; outline: as §1
Bacillus subtilis [22] = assay: Antibacterial activity against Bacillus subtilis at 10 ug/ml after 18 hrs by cup plate method; format: functional; outline: as §1
Bacillus subtilis [23] = assay: Antibacterial activity against Bacillus subtilis at 25 ug/ml after 18 hrs by cup plate method; format: functional; details: read-out: DIZ; outline: as §1
Bacillus subtilis [24] = assay: Antibacterial activity against Bacillus subtilis at 75 ug/ml after 18 hrs by cup plate method; format: functional; details: read-out: DIZ; outline: as §1
Escherichia coli [25] = assay: Antibacterial activity against Escherichia coli at 10 ug/ml after 18 hrs by cup plate method; format: functional; details: read-out: DIZ; outline: as §1
Escherichia coli [26] = assay: Antibacterial activity against Escherichia coli at 25 ug/ml after 18 hrs by cup plate method; format: functional; details: read-out: DIZ; outline: as §1
Escherichia coli [27] = assay: Antibacterial activity against Escherichia coli at 75 ug/ml after 18 hrs by cup plate method; format: functional; details: read-out: DIZ; outline: as §1
Pseudomonas aeruginosa [28] = assay: Antibacterial activity against Pseudomonas aeruginosa at 10 ug/ml after 18 hrs by cup plate method; format: functional; outline: as §1
Pseudomonas aeruginosa [29] = assay: Antibacterial activity against Pseudomonas aeruginosa at 25 ug/ml after 18 hrs by cup plate method; format: functional; details: read-out: DIZ; outline: as §1
Pseudomonas aeruginosa [30] = assay: Antibacterial activity against Pseudomonas aeruginosa at 75 ug/ml after 18 hrs by cup plate method; format: functional; details: read-out: DIZ; outline: as §1
Klebsiella pneumoniae [31] = assay: Antibacterial activity against Klebsiella pneumoniae at 10 ug/ml after 18 hrs by cup plate method; format: functional; details: read-out: DIZ; outline: as §1
Klebsiella pneumoniae [32] = assay: Antibacterial activity against Klebsiella pneumoniae at 25 ug/ml after 18 hrs by cup plate method; format: functional; details: read-out: DIZ; outline: as §1
Klebsiella pneumoniae [33] = assay: Antibacterial activity against Klebsiella pneumoniae at 75 ug/ml after 18 hrs by cup plate method; format: functional; details: read-out: DIZ; outline: as §1
Candida albicans [34] = assay: Antifungal activity against Candida albicans MTCC 227 at 25 ug/ml after 48 hrs by cup plate method; format: functional; outline: as §3
Candida albicans [35] = assay: Antifungal activity against Candida albicans MTCC 227 at 75 ug/ml after 48 hrs by cup plate method; format: functional; outline: as §3
Aspergillus niger [36] = assay: Antifungal activity against Aspergillus niger at 25 ug/ml after 48 hrs by cup plate method; format: functional, organism-based; outline: as §2
Aspergillus niger [37] = assay: Antifungal activity against Aspergillus niger at 50 ug/ml after 48 hrs by cup plate method; format: functional, organism-based; outline: as §2
Aspergillus niger [38] = assay: Antifungal activity against Aspergillus niger at 75 ug/ml after 48 hrs by cup plate method; format: functional; outline: as §2
Aspergillus niger [39] = assay: Antifungal activity against Aspergillus niger at 100 ug/ml after 48 hrs by cup plate method; format: functional; outline: as §2
Aspergillus sp. [40] = assay: Antifungal activity against Aspergillus sp. at 25 ug/ml after 48 hrs by cup plate method; format: functional; outline: as §2
Aspergillus sp. [41] = assay: Antifungal activity against Aspergillus sp. at 50 ug/ml after 48 hrs by cup plate method; format: functional; outline: as §2
Aspergillus sp. [42] = assay: Antifungal activity against Aspergillus sp. at 75 ug/ml after 48 hrs by cup plate method; format: functional; outline: as §2
Aspergillus sp. [43] = assay: Antifungal activity against Aspergillus sp. at 100 ug/ml after 48 hrs by cup plate method; format: functional; outline: as §2
Staphylococcus aureus [44] = assay: Antibacterial activity against Staphylococcus aureus at 100 units after 18 hrs by cup plate method; format: functional, organism-based
[45] = test system: Staphylococcus epidermidis; assay: Antibacterial activity against Staphylococcus epidermidis at 100 units after 18 hrs by cup plate method; format: functional, organism-based
Bacillus subtilis [46] = assay: Antibacterial activity against Bacillus subtilis at 100 units after 18 hrs by cup plate method; format: functional, organism-based
Escherichia coli [47] = assay: Antibacterial activity against Escherichia coli at 100 units after 18 hrs by cup plate method; format: functional, organism-based
Klebsiella pneumoniae [48] = assay: Antibacterial activity against Klebsiella pneumoniae at 100 units after 18 hrs by cup plate method; format: functional, organism-based
Pseudomonas aeruginosa [49] = assay: Antibacterial activity against Pseudomonas aeruginosa at 100 units after 18 hrs by cup plate method; format: functional, organism-based
Candida albicans [50] = assay: Antifungal activity against Candida albicans MTCC 227 at 100 units after 48 hrs by cup plate method; format: functional
Aspergillus niger [51] = assay: Antifungal activity against Aspergillus niger at 100 units after 48 hrs by cup plate method; format: functional
Aspergillus sp. [52] = assay: Antifungal activity against Aspergillus sp. at 100 units after 48 hrs by cup plate method; format: functional

`CCN1C(N2CCN(Cc3ccc([N+](=O)[O-])o3)CC2)=NS(=O)(=O)c2ccccc21` gave an MIC [1] of 2.81 µg/mL (≈ 6.7 µM), a zone of inhibition at 100 µg/mL (Staphylococcus aureus [2]) of 10 mm and a zone of inhibition at 50 µg/mL (Staphylococcus aureus [3]) of 16 mm. For the same molecule, the zone of inhibition at 100 µg/mL [4] was 24 mm, the zone of inhibition at 50 µg/mL [5] was 12 mm and the zone of inhibition at 100 µg/mL (Bacillus subtilis [6]) was 23 mm. It also gave a zone of inhibition at 50 µg/mL (Bacillus subtilis [7]) of 17 mm, a zone of inhibition at 100 µg/mL (Escherichia coli [8]) of 30 mm and a zone of inhibition at 50 µg/mL (Escherichia coli [9]) of 16 mm. It also gave a zone of inhibition at 100 µg/mL (Klebsiella pneumoniae [10]) of 19 mm, a zone of inhibition at 50 µg/mL (Klebsiella pneumoniae [11]) of 11 mm and a zone of inhibition at 100 µg/mL (Pseudomonas aeruginosa [12]) of 16 mm. For the same molecule, the zone of inhibition at 50 µg/mL (Pseudomonas aeruginosa [13]) was 10 mm, the zone of inhibition at 100 µg/mL (Candida albicans [14]) was 10 mm and the “inhibition zone (IZ)” value (Candida albicans [15]) was “inactive”. The zone of inhibition at 10 µg/mL (Staphylococcus aureus [16]) was 13 mm, the zone of inhibition at 25 µg/mL (Staphylococcus aureus [17]) was 16 mm and the zone of inhibition at 75 µg/mL (Staphylococcus aureus [18]) was 21 mm. For the same molecule, the zone of inhibition at 10 µg/mL [19] was 9 mm, the zone of inhibition at 25 µg/mL [20] was 12 mm and the zone of inhibition at 75 µg/mL [21] was 15 mm. The “diameter of the inhibition zone (DIZ)” value (Bacillus subtilis [22]) was “inactive”, the zone of inhibition at 25 µg/mL (Bacillus subtilis [23]) was 11 mm and the zone of inhibition at 75 µg/mL (Bacillus subtilis [24]) was 19 mm. The zone of inhibition at 10 µg/mL (Escherichia coli [25]) was 12 mm, the zone of inhibition at 25 µg/mL (Escherichia coli [26]) was 20 mm and the zone of inhibition at 75 µg/mL (Escherichia coli [27]) was 29 mm. For the same molecule, the “diameter of the inhibition zone (DIZ)” value (Pseudomonas aeruginosa [28]) was “inactive”, the zone of inhibition at 25 µg/mL (Pseudomonas aeruginosa [29]) was 16 mm and the zone of inhibition at 75 µg/mL (Pseudomonas aeruginosa [30]) was 22 mm. It also gave a zone of inhibition at 10 µg/mL (Klebsiella pneumoniae [31]) of 10 mm, a zone of inhibition at 25 µg/mL (Klebsiella pneumoniae [32]) of 15 mm and a zone of inhibition at 75 µg/mL (Klebsiella pneumoniae [33]) of 20 mm. For the same molecule, the “inhibition zone (IZ)” value (Candida albicans [34]) was “inactive”, the “inhibition zone (IZ)” value (Candida albicans [35]) was “inactive” and the “inhibition zone (IZ)” value (Aspergillus niger [36]) was “inactive”. For the same molecule, the “inhibition zone (IZ)” value (Aspergillus niger [37]) was “inactive”, the “inhibition zone (IZ)” value (Aspergillus niger [38]) was “inactive” and the “inhibition zone (IZ)” value (Aspergillus niger [39]) was “inactive”. For the same molecule, the “inhibition zone (IZ)” value (Aspergillus sp. [40]) was “inactive”, the “inhibition zone (IZ)” value (Aspergillus sp. [41]) was “inactive” and the “inhibition zone (IZ)” value (Aspergillus sp. [42]) was “inactive”. For the same molecule, the “inhibition zone (IZ)” value (Aspergillus sp. [43]) was “inactive”.

For `C[C@@H]1[C@H](O)[C@@H](C)/C=C/C=C/C=C/C=C/C=C/C=C/C=C/[C@H](O[C@@H]2O[C@H](C)[C@@H](O)[C@H](N)[C@@H]2O)C[C@@H]2O[C@](O)(C[C@@H](O)C[C@@H](O)[C@H](O)CC[C@@H](O)C[C@@H](O)CC(=O)O[C@H]1C)C[C@H](O)[C@H]2C(=O)O` [AMPHOTERICIN B], the “diameter of the inhibition zone (DIZ)” value (Staphylococcus aureus [44]) was “inactive”, the “diameter of the inhibition zone (DIZ)” value [45] was “inactive” and the “diameter of the inhibition zone (DIZ)” value (Bacillus subtilis [46]) was “inactive”. For the same molecule, the “diameter of the inhibition zone (DIZ)” value (Escherichia coli [47]) was “inactive”, the “diameter of the inhibition zone (DIZ)” value (Klebsiella pneumoniae [48]) was “inactive” and the “diameter of the inhibition zone (DIZ)” value (Pseudomonas aeruginosa [49]) was “inactive”. The “inhibition zone (IZ)” value (Candida albicans [50]) was 14 mm, the “inhibition zone (IZ)” value (Aspergillus niger [51]) was 23 mm and the “inhibition zone (IZ)” value (Aspergillus sp. [52]) was 14 mm.
